High-throughput results: PubChem, several laboratories
TbMetRS inhib – Trypanosoma brucei MetRS inhibition | purified T. brucei MetRS, ATP depletion, Kinase-Glo luminescence | inhibition, % at 11.9 µM | 360,000 compounds, 0.4% hits;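 active = inhibition above a per-plate cutoff of the control wells' mean inhibition plus 3 SD, cut at about 5.5% in these data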;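 note: 0% = DMSO wells median and 100% = median of wells with control inhibitor compound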
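Material: T. brucei methionyl-tRNA synthetase, purified; reagent: substrates ATP, L-methionine and bulk Escherichia coli tRNA; dosing: 11.9 µM single point; timing: 15 min plus 2 h at 25 °C; detection: luminescence of leftover ATP; evaluation: % inhibition; control set: DMSO-only wells as low control; replicates: singlicate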
MPTP block – permeability transition pore inhibition; isolated mouse mitochondria, Ca2+ swelling absorbance, 30 min; AID 602449; 360,000 compounds, 1.4% hits; inhibition, % at 10 µM;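 active = inhibition of 50% or more, scaled per plate between neutral and stimulator controls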;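 note: 0% = DMSO wells given calcium and 100% = 1 mM EGTA wells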
EBV gp42 inh – inhibitors of Epstein-Barr virus glycoprotein 42; Q1HVG2; Fluorescence polarization binding assay, mP read-out; inhibition, % (tested at 21.74 µM); 220,000 compounds, 0.42% hits; in the data active = inhibition above about 50%
Target sequence (Q1HVG2 whole entry, looked up): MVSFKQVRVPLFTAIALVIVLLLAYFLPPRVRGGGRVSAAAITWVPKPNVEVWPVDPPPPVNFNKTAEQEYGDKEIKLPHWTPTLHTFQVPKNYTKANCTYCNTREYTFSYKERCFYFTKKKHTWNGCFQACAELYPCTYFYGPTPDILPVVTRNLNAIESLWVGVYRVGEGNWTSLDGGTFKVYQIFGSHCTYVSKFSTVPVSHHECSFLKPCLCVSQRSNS
CHOP inh – inhibitors of CHOP induction in ER stress response; inhibition, % at 10 µM; CHO-K1 CHOP-promoter luciferase, tunicamycin-induced, 15-18 h; 220,000 compounds, 3.8% hits;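 active = compounds that reduced the stress-induced luciferase reporter signal by more than about 70% of percent inhibition, limit read from the data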;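 note: 0% = tunicamycin plus vehicle and 100% = wells without tunicamycin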
GRIN3A LBD mod – NR3A (human) ligand-binding domain modulation; NR3A LBD differential scanning fluorimetry, Tm shift; 0% = protein alone, 100% = glycine-bound protein; 340,000 compounds, 2.5% hits; Tm shift relative to glycine control, % at 25 µM;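 active = melting temperature shift of at least 10% of the positive control shift, at one fixed dose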
WT yeast gro inh – growth inhibition of WT yeast, mitochondrial fusion screen | mitochondrial fusion phenotypic screen, WT strain | 190,000 compounds, 2.1% hits | inhibition, % at 10 µM; in the data active = inhibition above about 58%; tested in S. cerevisiae
CHOP inh conf – confirmation of CHOP induction inhibitors | shares compounds with CHOP inh | CHO-CHOP promoter luciferase reporter, tunicamycin-induced, luminescence | AID 504437 | 2,100 compounds, 45% hits | inhibition, % at 10 µM;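 active = mean of three repeat readings of reporter signal inhibition above a set limit, cut at about 70% in these data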;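 note: 0% = tunicamycin plus vehicle and 100% = wells lacking tunicamycin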
Numbers without * were called inactive; . = no result given. Most compounds without a hit are left out; they make up all but 6.4% or so of the library.

SMILES | TbMetRS inhib | MPTP block | EBV gp42 inh | CHOP inh | GRIN3A LBD mod | WT yeast gro inh | CHOP inh conf
CCOP(=O)(OCC)C(NC(=O)Nc1ccc(Cl)cc1)c1ccccc1 (stereo not given) | 0.1 | 2.4 | 2.8 | 6.5 | 2.4 | -12.2 | .
CCCCCCCC(=O)N/N=C/c1ccc(Br)cc1 | -0.3 | 6.5 | -7.8 | 96.9* | -2.7 | 7.1 | 131.8*
COc1cccc(C(=O)COc2ccc(NC(=O)c3cccs3)cc2)c1 | -0.4 | -0.1 | . | . | 2.5 | . | .
CCCCCSc1nc2c(cnn2-c2ccc(F)cc2)c(=O)[nH]1 | -0.7 | 1.2 | . | . | 0.6 | . | .
CNC(=O)c1cc2cc(Br)ccc2s1 | 0.3 | -0.1 | 1.9 | -0.9 | -2.9 | -6.8 | .
FC(F)C(F)(F)C(F)(F)C(F)(F)c1cc(-c2ccccc2)n[nH]1 | -0.5 | 45.3 | -6.6 | 106.1* | -6.8 | 69.7* | 110.6*
O=C(CNCCO)N1CCc2ccccc21 | -1.1 | -2.1 | -6.0 | -19.1 | -0.2 | 16.7 | .
COC(=O)c1sc2nc(N3CCCCC3)c3c(c2c1N)CCCC3 | -0.7 | 3.1 | -25.4 | 58.9 | -7.0 | 33.5 | .
CCOc1ccc(CN(C)C(=O)c2ccc(NS(=O)(=O)c3ccc4[nH]c(=O)[nH]c4c3)cc2)cc1 | -0.3 | -2.7 | . | . | -4.1 | . | .
CC(=O)Nc1ccc(NC(=O)/C=C/c2ccccc2)cc1 | -0.1 | -0.5 | -2.3 | -12.3 | 5.5 | -5.6 | .
CCSc1nc2ccccc2n1C(=O)/C=C\c1ccc(OC)c(OC)c1 | -3.4 | 0.3 | -16.8 | 110.3* | -12.7 | -8.0 | 111.4*
CCCOc1ccc(/C=N/NC(=S)Nc2ccccc2[N+](=O)[O-])c(O)c1 | . | . | 2.4 | 100.6* | 11.6* | 21.8 | 32.4
COc1ccc(-c2cn3c(C)c(C(=O)N4CCCc5ccccc54)sc3n2)cc1 | 0.2 | -2.8 | . | . | -2.9 | -4.2 | .
O=C(N/N=C/c1ccc2c(c1)OCO2)C1COc2ccccc2O1 (stereo not given) | -0.1 | -0.5 | 18.2 | -17.8 | -0.1 | -2.1 | .
COc1ccc(Cn2nnc3c(=O)[nH]c(C4CCCN(C(=O)c5ccccc5)C4)nc32)cc1 (stereo not given) | 0.1 | -1.3 | 1.4 | -5.8 | -2.2 | 12.2 | .
Cn1c(/N=C/c2cccs2)nc2ccccc21 | 0.7 | -2.8 | -16.8 | -30.2 | 0.5 | 5.5 | .
N#Cc1c(NCCN)nc(-c2ccccc2)c2c1CCCC2 | -0.9 | 0.9 | 2.1 | 108.5* | -3.9 | -0.1 | 59.2
CCCc1nnc(SCC(=O)Nc2ccc(OC)cc2)o1 | -1.0 | 0.2 | . | . | 0.8 | . | .
O=C(CCC(=O)N(CC(=O)NC1CCCC1)C1CCCC1)Nc1ccccn1 | -1.4 | 1.0 | -21.6 | 26.0 | -0.3 | -8.0 | .
CN1/C(=C\C(=O)C(F)F)C(C)(C)c2ccccc21 | -0.6 | 0.8 | -3.7 | 41.3 | -1.2 | 10.8 | .
COc1ccc(-c2nn(-c3ccccc3)cc2/C=N/N2C(=O)CSC2=S)cc1 | 0.2 | 1.5 | -32.3 | 112.5* | -1.2 | 87.0 | 77.4*
O=C(OC(C(=O)Nc1cccc(C(F)(F)F)c1)c1ccccc1)C1CCCCC1 (stereo not given) | 0.0 | 41.5 | -9.1 | 106.7* | 13.7* | 62.4* | 33.0
O=C(OCn1ncc(Cl)c(Cl)c1=O)c1ccc(C(F)(F)F)cc1 | -0.6 | -0.9 | -16.1 | 104.2* | 0.8 | 7.2 | 116.4*
CCOC(=O)C(=CNc1cc(C)nn1-c1ccc(Cl)cc1)C(=O)OCC | 0.0 | -1.8 | -4.2 | 103.9* | 1.8 | 5.7 | 14.0
CC(=O)Oc1cccc(/C=c2\sc3nc(-c4ccco4)nn3c2=O)c1 | -1.0 | -3.3 | -16.1 | 106.5* | 3.1 | -4.8 | 26.7
CC(NC(=O)COc1ccccc1)C(c1ccccc1)N1CCN(C)CC1 (stereo not given) | 0.0 | -3.3 | -13.0 | 98.3* | 0.9 | 2.8 | 21.2
Cc1ccc(NC(=O)Cn2c(O)c(N=NC(=O)c3cc4ccccc4cc3O)c3ccccc32)cc1 | -1.7 | -0.3 | 26.8 | 97.5* | 6.2 | 3.3 | -21.4
